A short description of series [1]: Aqueous solubility of the compound. It counts as physicochemical.
Series [2] is described as follows: Inhibition of guinea pig liver transglutaminase 2 using 5-(biotinamido)pentylamine as substrate by enzyme linked sorbent assay. Details: species or system Cavia porcellus. The essentials:
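Wells coated with N,N'-dimethylcasein received TG2 (2 ng ml-1), biotinyl-5-pentylamine, CaCl2 (5 mM), DTT (5 mM) and a range of inhibitor concentrations, then were incubated for 1 h at 37 °C. Incorporated biotinyl-5-pentylamine was quantified with Extravidin peroxidase and o-phenylenediamine colour development.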

Series [3] relates to Rattus norvegicus. Put plainly: Protective effect against kidney dysfunction in Wistar rat subtotal 5/6 nephrectomy model of kidney scarring assessed as reduction in scarring administered through osmotic pump measured after 84 days of surgery. It counts as functional. Details: scale not given: the % may be the effect or the level left.
The species named for series [4] is Cavia porcellus. Put plainly: Inhibition of guinea pig liver transglutaminase 2 at 5 uM preincubated for 60 mins in the presence of Ca2+. Details: scale not given: the % may be the effect or the level left.

A value given as a limit tells only on which side of the number the result lay.

The values that follow come from ChEMBL document CHEMBL1152229, “Synthesis of potent water-soluble tissue transglutaminase inhibitors” (Bioorg Med Chem Lett, 2008).

As for `CC(=O)CSc1n(C)cc[n+]1C.[Cl-]`, the solubility (commonly the concentration that dissolves in the medium under given conditions) in series [1] (water, read-out: solubility) is 200 mg/mL. In addition, the IC50 (usually the concentration that inhibits the measured activity by half) in series [2] turned out to be 4 µM.

Consider `C[S+](C)CC(=O)CC[C@H](NC(=O)[C@H](Cc1ccccc1)NC(=O)Cc1ccccc1)C(=O)O`, for which the IC50 in series [2] was 110 µM.

Take `C[S+](C)CC(=O)CC[C@H](NC(=O)[C@H](Cc1ccccc1)NC(=O)OCc1ccccc1)C(=O)O.[Br-]` (stereo in doubt; 4d): the Activity in series [3] is given as 90%. The solubility in series [1] (buffer) worked out at 167 mg/mL. The IC50 in series [2] amounted to 10 µM.

In turn, `CC[C@H](C)[C@H](NC(=O)OCc1ccccc1)C(=O)N[C@@H](CCC(=O)C[S+](C)C)C(=O)O` yielded an IC50 in series [2] of 350 µM.

In series [1] (buffer), `C[S+](C)CC(=O)CC[C@H](NC(=O)[C@H](Cc1ccccc1)NC(=O)OCc1ccccc1)C(=O)O.[Br-]` (stereo in doubt; 4n) had a solubility of 67 mg/mL. The compound also displayed an IC50 in series [2] of 5 µM.

In series [2], `C[S+](C)CC(=O)CC[C@H](NC(=O)[C@H](CCCCN)NC(=O)OCc1ccccc1)C(=O)O` displayed an IC50 of 150 µM.

`C[S+](C)CC(=O)CC[C@H](NC(=O)[C@H](Cc1ccccc1)NC(=O)OCC1c2ccccc2-c2ccccc21)C(=O)O` showed an IC50 in series [2] of 30 µM.

In series [2], `CC[S+](CC)CC(=O)CC[C@H](NC(=O)[C@H](Cc1ccccc1)NC(=O)OCc1ccccc1)C(=O)O` displayed an IC50 of 20 µM.

For the compound `C[S+](C)CC(=O)CC[C@H](NC(=O)[C@H](Cc1c[nH]c2ccccc12)NC(=O)OCc1ccccc1)C(=O)O`, it took 12 µM to reach half-maximal inhibition in series [2] (IC50).

With `C[S+](C)CC(=O)CC[C@H](NC(=O)[C@@H]1C[C@@H](O)CN1C(=O)OCc1ccccc1)C(=O)O`, 18 µM corresponded to half-maximal inhibition in series [2] (IC50).

The compound `Cc1c(C)[n+](C)c(SCC(=O)CC[C@H](NC(=O)[C@H](Cc2ccccc2)NC(=O)OCc2ccccc2)C(=O)O)n1C` came in with an IC50 in series [2] of 3 µM.

For `C[S+](C)CC(=O)CC[C@H](NC(=O)[C@H](Cc1ccccc1)NC(=O)OC(C)(C)C)C(=O)O`, half-maximal inhibition in series [2] (IC50) required 300 µM.

In series [2], `C[C@H](NC(=O)OCc1ccccc1)C(=O)N[C@@H](CCC(=O)C[S+](C)C)C(=O)O` came in with an IC50 of 20 µM.

Regarding `C[S+](C)CC(=O)CC[C@H](NC(=O)CNC(=O)OCc1ccccc1)C(=O)O.[Br-]`, the solubility in series [1] (water, read-out: solubility) came out at 1000 mg/mL. Besides, 8 µM corresponded to half-maximal inhibition in series [2] (IC50).

In the case of `C[S+](C)CC(=O)CC[C@H](NC(=O)[C@H](CC(=O)O)NC(=O)OCc1ccccc1)C(=O)O`, in series [2], 28 µM corresponded to half-maximal inhibition (IC50).

For `C[S+](C)CC(=O)CC[C@H](NC(=O)[C@@H]1CCCN1C(=O)OCc1ccccc1)C(=O)O.[Br-]`, the solubility in series [1] (water, read-out: solubility) is 500 mg/mL. In series [2], this compound came in with an IC50 of 5 µM. The Activity in series [4] turned out to be 77%.

In series [2], `C[S+](C)CC(=O)CC[C@H](NC(=O)[C@H](Cc1ccccc1)NC(=O)OCCc1ccccc1)C(=O)O` returned an IC50 of 8 µM.

In the case of `O=C(N[C@@H](Cc1ccccc1)C(=O)NCC1CC(Br)=NO1)OCc1ccccc1` (stereo partly specified), the solubility in series [1] (water, read-out: solubility) is less than 1 mg/mL. The IC50 in series [2] is more than 200 µM.
